Laboratory results: the array DNA melting data of Ke et al. (doi:10.1101/2024.01.08.574731)

Legend:
[1] = folding enthalpy; higher = less favourable; fluorescence melt of hairpins on a sequencing array, two-state fit; conditions: sodium 0.088 M
How it was run: (§1)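 With Cy3 and quencher oligos annealed, library hairpins on a sequenced MiSeq flow cell were imaged for Cy3 fluorescence in 50 mM Na-HEPES pH 8.0, 25 mM NaCl, in 2.5 °C steps up to 60 °C. Melting temperature and folding enthalpy were derived from bootstrapped two-state fits of signals normalised to pre-quench Cy3 and to control constructs. Four replicates were combined by inverse variance, with fitted temperatures raised by 9.35 °C to match UV melts.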

[2] = melting temperature; fluorescence melt of hairpins on a sequencing array, two-state fit, raised by 9.35 °C to match UV melts; conditions: sodium 0.088 M
How it was run: as §1

| Sequence | folding enthalpy [1] [kcal/mol] | Tm [2] [°C] |
| --- | --- | --- |
| GTTTGCCGAAAGGCGAAC (((.(((....))).))) | -28.3 | 61.9 |
| GTTTGCGAAAGCAACAAC ((((((....)))..))) | -9.1 | 33.7 |
| GTTTGCGAAAGCACAAAC ((((((....)))..))) | -12.3 | 31.6 |
| GTTTGCGAAAGCATGAAC ((((((....)))..))) | -8.14 | 26.4 |
| GTTTGGCGAAAGCCAAC (((.(((....)))))) | -11.1 | 48.7 |
| GTTTGGCGAAAGCCTAAC (((.(((....))).))) | -21.8 | 51 |
| GTTTGGGCGAAAGCCAAC (((..(((....)))))) | -10.8 | 36.1 |
| GTTTGTCGAAAGACAAC (((.(((....)))))) | -14.3 | 47.5 |
| GTTTGTCGAAAGACCAAC (((.(((....))).))) | -26.1 | 37.9 |
| GTTTGTCGAAAGACTAAC (((.(((....))).))) | -23.9 | 45.8 |
| GTTTGTGGAAACGTAAAC ((((..(....)..)))) | -13.6 | 29.1 |
| GTTTTACGAAAGTACAAC (((.(((....))).))) | -25.8 | 35.5 |
| GTTTTAGGAAACTAAAAC (((((((....))))))) | -41.9 | 48.4 |
| GTTTTAGGAAACTAGAAC (((.(((....))).))) | -11.5 | 27.9 |
| GTTTTAGGAAACTGAAAC ((((.((....)).)))) | -22.1 | 35.2 |
| GTTTTCGAAAGAAAAC ((((((....)))))) | -29.2 | 57.4 |
| GTTTTCGGAAACGAAGAC ((.((((....)))).)) | -28.8 | 42.5 |
| GTTTTCTCGAAAGAGAAC (((..(((....)))))) | -15.3 | 34.7 |
| GTTTTGCGAAAGCATAAC (((.(((....))).))) | -25.4 | 45.3 |

| Sequence | folding enthalpy [1] [kcal/mol] | Tm [2] [°C] |
| --- | --- | --- |
| GTTTTGGCGAAAGCCAAC (((..(((....)))))) | -8.06 | 38.6 |
| GTTTTGGGAAACCGAAAC ((((.((....)).)))) | -38.3 | 45.7 |
| GTTTTGGGAAACTGAAAC ((((..(....)..)))) | -12.2 | 31.4 |
| GTTTTTCGAAAGAATAAC (((.(((....))).))) | -28.1 | 34.7 |
| GTTTTTGGAAACAGAAAC ((((.((....)).)))) | -28.1 | 32.7 |
| TAAACGAAAGTTTA (((((....))))) | -15.4 | 41.5 |
| TACCTGAAAAGGTA (((((....))))) | -14.8 | 41.3 |
| TACGAGAAATCGTA (((((....))))) | -14.9 | 37.5 |
| TACTCGAAAGAGTA (((((....))))) | -18.1 | 47.1 |
| TAGCAGAAATGCTA (((((....))))) | -14 | 38.1 |
| TAGCGGAAACGCTA (((((....))))) | -15.9 | 54.3 |
| TAGGGGAAACCCTA (((((....))))) | -15.3 | 40.2 |
| TATCTGAAAAGATA (((((....))))) | -11.5 | 29.8 |
| TATGTGAAAACATA (((((....))))) | -12.4 | 35.3 |
| TATTGGAAACAATA (((((....))))) | -5.94 | 25.5 |
| TCAAGGAAACTTGA (((((....))))) | -8.95 | 32 |
| TCACGGAAACGTGA (((((....))))) | -19.9 | 50.9 |
| TCCCGGAAACGGGA (((((....))))) | -19.7 | 60.7 |
| TCCGAGAAATCGGA (((((....))))) | -19.6 | 46.4 |

| Sequence | folding enthalpy [1] [kcal/mol] | Tm [2] [°C] |
| --- | --- | --- |
| TCCGGGAAACCGGA (((((....))))) | -20.2 | 53.2 |
| TCCGTGAAAACGGA (((((....))))) | -18 | 53.8 |
| TCCTCGAAAGAGGA (((((....))))) | -17.6 | 52.7 |
| TCGAGGAAACTCGA (((((....))))) | -18.8 | 48 |
| TCGCAGAAATGCGA (((((....))))) | -17.1 | 54.4 |
| TCTTGGAAACAAGA (((((....))))) | -11.1 | 35.7 |
| TGCTGGAAACAGCA (((((....))))) | -19.4 | 53.1 |
| TGCTTGAAAAAGCA (((((....))))) | -8.9 | 47.9 |
| TGGATGAAAATCCA (((((....))))) | -17.8 | 46.1 |
| TGTGGGAAACCACA (((((....))))) | -20.5 | 49.6 |
| TTACCGAAAGGTAA (((((....))))) | -16.7 | 50.4 |
| TTCTGGAAACAGAA (((((....))))) | -15.6 | 35.4 |
| TTGCGGAAACGCAA (((((....))))) | -18.1 | 57.6 |
| TTGGAGAAATCCAA (((((....))))) | -11.1 | 35.5 |
| TTGGGGAAACCCAA (((((....))))) | -17.4 | 43.4 |
| TTGTCGAAAGACAA (((((....))))) | -18.1 | 55 |
| TTTACGAAAGTAAA (((((....))))) | -13.5 | 42.7 |
| TTTCAGAAATGAAA (((((....))))) | -5.49 | 18 |
